Compound activity: PubChem, several laboratories
Bfl-1 A1 inh = inhibitors of the anti-apoptotic protein A1, read as caspase activation; MEF A1-2A-BIM cells, Caspase-Glo 3/7 luminescence, 3 h; percent of clofoctol response, vehicle zero; caspase activation, % (concentration not given with the values); 0.066% of 330,000 active;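 active means over half of replicate activation scores above 10%, or exactly half above 10 with the replicate mean above 10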
Calb FLC = affects C. albicans growth with fluconazole | 0.57% of 300,000 active | C. albicans CaCi-2 + fluconazole, Alamar Blue growth, 48 h | growth inhibition, % (test concentration not listed);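 active means growth inhibition above about 58% in most replicates, limit read from the data, passing the limit was not always enough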;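 further: all wells also contain fluconazole at 8 µg/ml as a sub-toxic cotreatment; 0% = median of DMSO wells and 100% = median of geldanamycin control wells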
T cruzi repl = T. cruzi replication inhibition; T. cruzi beta-gal in NIH3T3, luminescence, 90 h; inhibition, % (no concentration beside the values); 1.4% of 300,000 active; AID 1885;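 active means mean inhibition across valid replicates above about 55%, limit read from the data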;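 further: signal also drops with host cell toxicity which is not excluded here; 0% = plate median of DMSO wells and 100% = zero luminescence signal; higher percent means less beta-gal luminescence so fewer parasites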
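System – NIH/3T3 host cells with β-galactosidase reporter T. cruzi · Doses – single 50 nL compound addition per well in DMSO · Reagent – 5000 T. cruzi trypomastigotes/well · Medium – Low-serum DMEM with 2% FBS · Timing – ≥90 h infection period, 3 h prior cell attachment · Evaluation – parasite load inhibition, % · Technique – GalScreen luminescence, 60 min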
TAG inh = triacylglycerol accumulation inhibition | 0.66% of 230,000 active | H9c2 cells, Nile Red lipid (TAG) fluorescence; cells loaded with 200 µM oleic acid | inhibition, % at 12.5 µM;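 active means pattern-corrected inhibition of lipid staining of at least 50% with the nuclear-stain viability signal not falling by more than 50%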;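 further: 0% = DMSO wells and 100% = triacsin C control wells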
Beta cell apopt = blocks beta cell apoptosis; INS-1E cytokine-induced death, ATP luminescence, 48 h; percent of positive-control rescue, neutral wells zero; protection from apoptosis, % (no concentration beside the values); 0.8% of 300,000 active;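 active means Every replicate reaches about 75%, or at least half do and their mean reaches it too, limit read from the data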;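 further: 0% = cytokine-treated negative control wells and 100% = positive control rescue; higher means more ATP so stronger rescue from cytokine killing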
CSC inhib = cancer stem cell inhibition; inhibition, % at 7.5 µM; cancer stem cell-like cells viability, luminescence; 1.1% of 300,000 active; in the data active means inhibition above about 75%; tested in HMLE shEcad cells
* = called active by the depositor; u = inconclusive; x = not tested or not shown. Sampled rows, rich in hits. Any-hit rate of the full collection: about 3.1%.

SMILES	Bfl-1 A1 inh	Calb FLC	T cruzi repl	TAG inh	Beta cell apopt	CSC inhib
Cc1ccc(OCC(=O)Nc2cc(S(=O)(=O)N3CCCCC3)ccc2N2CCN(C)CC2)c(C)c1	0	-13	60*	-6	11	14
O=C(Nc1ncccc1O)c1ccc(Cl)c(S(=O)(=O)N2CCCCC2)c1	0	-2	2	-1	-1	x
O=C(CN1CCCc2ccccc21)N/N=C/c1ccccc1O	-1	7	5	x	99*	38
COc1cc(-c2nnc(SCC(=O)N(Cc3ccccc3)C(C)(C)C)o2)cc(OC)c1OC	1	8	26	x	11	71
Fc1cccc2sc(Nc3nnc(-c4ccccc4)o3)nc12	-2	-1	0	-25	26	63
N=c1n(CCN2CCCCC2)c2ccccc2n1CC(O)c1cccc(Br)c1 (stereo unspecified)	1	-3	35	x	73	22
COc1cc(OC)cc(-c2nnc(SCC(=O)N(Cc3ccccc3)C(C)(C)C)o2)c1	0	16	37	x	20	113*
CC1(C)CC2CC(C)(CN2S(=O)(=O)c2ccc(F)cc2F)C1 (stereo unspecified)	1	x	x	-13	-1	4
Cc1cccc(C)c1NS(=O)(=O)c1ccc(NC(=O)c2ccc(Cl)c([N+](=O)[O-])c2)cc1	0	3	33	x	0	103*
O=C(N/N=C/c1ccccc1C(=O)O)c1ccc(COc2cccc3cccnc23)cc1	-1	-5	-2	-1	-4	-15
Cc1ccc(NC(=O)COC(=O)C2CCC2)cc1S(=O)(=O)N1CCCCC1	1	-1	0	7	-2	-11
O=C(COc1ccc(Cl)cc1)Nc1ccc(C(=O)NCc2cccnc2)cc1	0	6	6	-9	101*	74
Oc1ccc(Br)cc1/C=N/n1c(-c2ccccc2)n[nH]c1=S	0	-8	-4	-5	x	1
O=C(CCS(=O)(=O)c1ccc(Cl)cc1)Nc1nc(-c2cccnc2)cs1	-2	-6	-20	x	x	11
Cc1ccc(S(=O)(=O)N2CCC(C(=O)Nc3ccc(C(C)C)cc3)CC2)cc1	-1	x	x	7	10	75*
Cc1ccc(S(=O)(=O)c2ncccc2[N+](=O)[O-])cc1	1	108*	65*	x	51	48
O=C(CSc1cccc[n+]1[O-])c1cc(Cl)ccc1Cl	0	100*	53	10	12	-1
COc1ccc(Cc2nnc(SCC(=O)Nc3ccccc3)[nH]c2=O)cc1	0	3	0	-1	-6	15
CCCC(=O)N1CCC1(C)C(=O)Nc1cc(OC)c(OC)c(OC)c1 (stereo unspecified)	x	x	x	-2	x	x
Clc1ccc(-c2csc(=Nc3cccnc3)n2CCCn2ccnc2)cc1Cl	1	2	57*	-14	23	9
Cc1ccc(C(=O)O/N=C/c2c(N3CCOCC3)n(C)c3ccccc23)cc1	-1	110*	56*	-28	99*	-7
Cc1ccc(NC(=O)c2ccc([N+](=O)[O-])o2)cc1S(=O)(=O)N1CCOCC1	0	65	9	x	94*	2
COC(=O)/C(=C\c1ccc(O)cc1)c1nc2ccccc2[nH]1	0	11	-1	0	-9	-14
CN(CC(=O)NC(=O)NC1CCCCC1)CC(=O)Nc1ccccc1C(F)(F)F	x	x	x	9	x	x
COc1ccccc1Cc1nnc(NC(=O)C2CCN(C(=O)c3ccco3)CC2)s1	2	-9	3	x	-1	13
SMILES	Bfl-1 A1 inh	Calb FLC	T cruzi repl	TAG inh	Beta cell apopt	CSC inhib
O=C(N/N=C\c1ccc([N+](=O)[O-])o1)C1COc2ccccc2O1 (stereo unspecified)	-1	66	61*	-10	x	9
CCN(CC)C(=O)Cn1c(=O)n(-c2ccccc2)c(=O)c2c3c(sc21)CCC3	2	113*	5	-15	-3	-6
FC(F)(F)c1ccccc1NC(=S)N1CCN(Cc2ccc3c(c2)OCO3)CC1	0	8	-1	3	82*	x
CCCCCNc1nc(-c2ccccc2)nc(-n2ccnc2)n1	1	20	62*	14	5	-3
COc1cccc2nc3c(C(=O)NCCN(C)C)cccc3cc12	x	x	x	116	x	x
O=C(N=Nc1c(O)[nH]c2ccc(Br)cc12)c1ccccc1-n1cccc1	0	u	x	x	34	80*
Cc1nnc(NC(=O)C2CCN(S(=O)(=O)c3cc([N+](=O)[O-])ccc3Cl)CC2)o1	1	x	x	-29	0	x
CCCn1c(N)c(C(=O)CN(C)CC(=O)Nc2ccc(F)cc2)c(=O)[nH]c1=O	x	x	x	17	x	x
